Test [1] in a line: (§1) Antagonist activity at GluN2B/GluN1a receptor (unknown origin) expressed in mouse L(tk-) cells assessed as cytoprotection against glycine/(S)-glutamate-induced cell death preincubated for 30 mins followed by glycine/(S)-glutamate addition measured after 6 hrs by LDH assay. Type of test: cell-based. The conditions noted are these: Homo sapiens, LTK. The method, boiled down: (§2)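 L(tk-) cells co-expressing GluN1a/GluN2B (1:5), dexamethasone-induced. Wells blocked with DMEM/1 % BSA. Cells preincubated with test compound at 5 concentrations (e.g. 4 x 10-5 to 10-9 mol/L), in at least triplicate, 30 min at 37 °C. Glutamate/glycine (20 µM each, solution) then added for 6 h at 37 °C. Supernatant LDH measured by diaphorase/lactate/NAD+/INT mix, 45 min at 37 °C, absorbance 485 nm. (S)-ketamine 4 x 10-5 mol/L was the positive control.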

Test [2] deals with T1, Glutamate receptor ionotropic, NMDA 2B (Homo sapiens, UniProt Q13224). Kind of test: Displacement of [3H]Ifenprodil from GluN2B receptor (unknown origin) expressed in mouse L(tk-) cell membranes incubated for 120 mins measured for 5 mins by scintillation counting method. In general terms: In a radioligand displacement assay an active substance lowers the binding of a labelled ligand.

The target in test [3] is Sigma non-opioid intracellular receptor 1 (Cavia porcellus, UniProt Q60492). The experiment in a line: Displacement of [3H]-(+)-pentazocine from sigma-1 receptor in guinea pig brain cortex membranes incubated for 120 mins measured for 5 mins by scintillation counting method. Type of test: cell membranes.
In test [4] the target is T2, Sigma intracellular receptor 2 (Rattus norvegicus, UniProt Q5U3Y7).
T2 sequence (Q5U3Y7 whole entry): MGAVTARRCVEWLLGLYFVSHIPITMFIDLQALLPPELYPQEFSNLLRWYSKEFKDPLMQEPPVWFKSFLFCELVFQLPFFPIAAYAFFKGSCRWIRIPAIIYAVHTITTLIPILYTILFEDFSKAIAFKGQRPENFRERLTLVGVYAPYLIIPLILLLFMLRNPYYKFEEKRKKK
The experiment in a line: Displacement of [3H]-di-o-tolylguanidine from sigma-2 receptor in rat liver membranes incubated for 120 mins measured for 5 mins by scintillation counting method. Type of test: cell membranes, Membrane.

The species entered for a further test is Sus scrofa. Kind of test: Displacement of [3H]-(+)-MK-801 from NMDA receptor PCP binding site in pig brain cortex membranes at 1 uM incubated for 120 mins measured for 5 mins by scintillation counting method relative to control. Type of test: cell membranes. A digest of the protocol:
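Pig brain cortex membranes, about 100 µg protein, with 2 nM [3H]-(+)-MK-801 in 5 mM TRIS/1 mM EDTA, pH 7.5, at rt for 120 min. Test compound at 1 µM, in duplicate. Non-specific binding defined with 10 µM unlabeled (+)-MK-801. Filtration on polyethylenimine-soaked filtermats, then [3H] scintillation counting for 5 min per well. Value given as % inhibition of radioligand binding.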

The target of test [5] is T1, Glutamate receptor ionotropic, NMDA 2B. Kind of test: Displacement of [3H]Ifenprodil from GluN2B receptor (unknown origin) expressed in mouse L(tk-) cell membranes. A digest of the protocol:
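Dexamethasone-induced (4 µM, with 4 µM ketamine, 24 h) GluN1a/GluN2B L(tk-) cell membranes, about 20 µg protein. […] Filtration and 5-min [3H] counting. Ki by Cheng-Prusoff (Kd 7.6 nM). Mean ± SEM of three experiments, or a single run for weak binders.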

Test [6] in a line: Selectivity ratio of Ki for sigma-1 receptor in guinea pig brain cortex membranes to Ki for GluN2B receptor (unknown origin) expressed in mouse L(tk-) cell membranes. Type of test: cell-based.
The species entered for a further test is Homo sapiens. The description is as §1. Type of test: cell-based. A digest of the protocol: as §2
Test [7] can be described thus: Selectivity ratio of Ki for sigma-2 receptor in rat liver membranes to Ki for GluN2B receptor (unknown origin) expressed in mouse L(tk-) cell membranes. Type of test: cell-based.

T1 sequence (Q13224 whole entry): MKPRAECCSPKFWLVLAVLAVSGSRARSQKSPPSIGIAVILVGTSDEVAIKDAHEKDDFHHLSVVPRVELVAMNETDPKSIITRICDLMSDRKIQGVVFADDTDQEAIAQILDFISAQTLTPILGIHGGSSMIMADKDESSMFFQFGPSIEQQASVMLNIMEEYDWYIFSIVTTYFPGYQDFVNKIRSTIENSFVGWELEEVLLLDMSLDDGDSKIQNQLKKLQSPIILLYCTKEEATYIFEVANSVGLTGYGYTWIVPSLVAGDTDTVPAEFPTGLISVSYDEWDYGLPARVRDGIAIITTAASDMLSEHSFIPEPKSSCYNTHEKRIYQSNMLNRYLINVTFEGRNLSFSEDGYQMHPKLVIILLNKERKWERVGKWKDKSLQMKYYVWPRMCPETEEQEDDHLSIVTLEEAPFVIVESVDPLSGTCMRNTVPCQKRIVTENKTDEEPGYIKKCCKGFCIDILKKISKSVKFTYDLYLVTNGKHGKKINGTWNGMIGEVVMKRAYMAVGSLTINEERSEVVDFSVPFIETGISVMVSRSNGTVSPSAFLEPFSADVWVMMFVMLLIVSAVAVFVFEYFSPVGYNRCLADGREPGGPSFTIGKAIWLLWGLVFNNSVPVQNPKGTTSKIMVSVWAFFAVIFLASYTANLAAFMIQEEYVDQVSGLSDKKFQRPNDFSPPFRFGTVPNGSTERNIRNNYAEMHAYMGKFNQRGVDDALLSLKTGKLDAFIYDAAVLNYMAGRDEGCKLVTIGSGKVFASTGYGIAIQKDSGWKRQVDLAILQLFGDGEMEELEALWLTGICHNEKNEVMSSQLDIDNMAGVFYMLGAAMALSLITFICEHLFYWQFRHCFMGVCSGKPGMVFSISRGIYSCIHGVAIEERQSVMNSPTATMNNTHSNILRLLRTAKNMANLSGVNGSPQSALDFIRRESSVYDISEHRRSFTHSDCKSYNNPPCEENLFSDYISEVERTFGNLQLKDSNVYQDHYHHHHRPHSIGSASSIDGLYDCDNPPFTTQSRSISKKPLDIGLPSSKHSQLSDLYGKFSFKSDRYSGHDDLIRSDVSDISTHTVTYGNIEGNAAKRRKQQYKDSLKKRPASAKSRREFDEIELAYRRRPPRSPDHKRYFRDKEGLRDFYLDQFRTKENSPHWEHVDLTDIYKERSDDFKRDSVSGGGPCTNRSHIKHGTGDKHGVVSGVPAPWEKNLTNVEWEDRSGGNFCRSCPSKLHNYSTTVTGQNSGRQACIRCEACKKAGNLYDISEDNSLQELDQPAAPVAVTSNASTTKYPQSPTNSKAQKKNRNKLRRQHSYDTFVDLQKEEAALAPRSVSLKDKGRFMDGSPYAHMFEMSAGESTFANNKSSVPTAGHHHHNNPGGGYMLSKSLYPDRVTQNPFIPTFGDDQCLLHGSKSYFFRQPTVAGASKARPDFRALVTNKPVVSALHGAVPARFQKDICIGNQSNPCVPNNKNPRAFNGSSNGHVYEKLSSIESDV
Sequence of Sigma non-opioid intracellular receptor 1 (Q60492 whole entry): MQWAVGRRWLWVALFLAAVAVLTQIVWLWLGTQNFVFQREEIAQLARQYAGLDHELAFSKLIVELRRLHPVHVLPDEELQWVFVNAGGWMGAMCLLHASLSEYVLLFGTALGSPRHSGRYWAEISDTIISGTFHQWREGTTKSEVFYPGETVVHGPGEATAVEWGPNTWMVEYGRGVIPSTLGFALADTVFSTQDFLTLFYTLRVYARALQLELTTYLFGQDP

With `C[C@@H](CN1CCC(Cc2ccccc2)CC1)[C@@H](O)c1ccc(O)cc1`, the IC50 in test [1] was 18 nM. In test [2], this compound had a Ki of 173 nM.

Take `Oc1ccc2c(c1)CCC(NCCCc1ccccc1)CC2` (stereo not drawn): the IC50 in [1] is 25000 nM. The Ki in test [3] turned out to be 123 nM; in [4] it was 32 nM; in [5], 28 nM. For the same compound, in the test filed under Sus scrofa, the inhibition was determined as 0%.

For the compound `CC(C(O)c1ccc(O)cc1)N1CCC(Cc2ccccc2)CC1` (stereo not drawn) [IFENPRODIL], in test [1], the IC50 came to 590 nM.

On to `OCc1ccc2c(c1)CCC(NCCCCc1ccccc1)CC2` (stereo not drawn), for which, in test [1], the IC50 is more than 100000 nM. Moreover, the Ki in test [3] was determined as 41 nM; in [2], 186 nM; in test [4], 271 nM. For the same compound, in the test listed under Sus scrofa, the inhibition was 0%. Further, the Ratio Ki in [6] came to 4.

Turning to `OCc1ccc2c(c1)CCC(NCCCc1ccccc1)CC2` (stereo not drawn), the IC50 in test [1] worked out at 5200 nM. The inhibition entry is “Dose-dependent effect” in the test filed under Homo sapiens and 0% in the test filed under Sus scrofa. The Ratio Ki in test [7] and in test [6] was 5 to 6 each time. Further, the Ki worked out at 565 nM in test [3], 101 nM in test [2] and 592 nM in [4].

For `Oc1ccc2c(c1)CCC(NCCCCc1ccccc1)CC2` (stereo not drawn), in [1], the IC50 turned out to be 3000 nM. Moreover, the Ki in [3] is 211 nM; in test [4], 96 nM; in test [5], 21 nM. Further, the inhibition in the test filed under Sus scrofa came to 25%.

The compound `COc1ccc2c(c1)CC[C@@H](NCCCc1ccccc1)C[C@H]2O` (relative stereo) showed a Ki in [5] of 16 nM.

The IC50 is the concentration at which inhibition is half-maximal. Broadly, the Ki is a measure of affinity in units of concentration, obtained from inhibition or displacement. Usually inhibition stands for the change of the read-out against control, counted positive when it falls.

For the origin of these results see ChEMBL document CHEMBL4251630, “Hydroxymethyl bioisosteres of phenolic GluN2B-selective NMDA receptor antagonists: Design, synthesis and pharmacological evaluation” (Eur J Med Chem, 2018).
